Assay [1] has as its target Beta-lactamase L1 (Stenotrophomonas maltophilia) (UniProt P52700). The assay is described as follows: Inhibition of Stenotrophomonas maltophilia metallo-beta-lactamase L1 expressed in Escherichia coli BL21(DE3) assessed as cefalexin V antimicrobial MIC incubated at 37 degC for 12 hrs by macrodilution (tube) broth method (reference value: 8 ug/mL). In a few lines: (§1)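 β-Lactam antibiotic MIC (μg/mL) against E. coli BL21(DE3) carrying plasmids pMSZ02-CcrA, pET26b-NDM-1, pET26b-ImiS or pET26b-L1. Measured with and without test compound at 16 μg/mL.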

Assay [2] deals with Beta-lactamase (Aeromonas veronii) (UniProt O31272). The assay is described as follows: Inhibition of Aeromonas veronii metallo-beta-lactamase ImiS expressed in Escherichia coli BL21(DE3) assessed as imipenem antimicrobial MIC incubated at 37 degC for 12 hrs by macrodilution (tube) broth method. The gist of the method:
as §1

The nature of assay [3]: Inhibition of metallo-beta-lactamase NDM1 (unknown origin) expressed in Escherichia coli BL21(DE3) up to 10 uM using cefazolin V substrate pre-incubated for 30 mins by Lineweaver-Burk plot method.
Assay [4] deals with Metallo-beta-lactamase type 2 (Bacteroides fragilis) (UniProt P25910). As to the kind of experiment: Inhibition of Bacteroides fragilis metallo-beta-lactamase CcrA expressed in Escherichia coli BL21(DE3) up to 10 uM using cefazolin V substrate pre-incubated for 30 mins by Lineweaver-Burk plot method.
Assay [5] has as its target T1, Beta-lactamase IMP-1 (Pseudomonas aeruginosa) (UniProt Q8G9Q0).
T1 sequence (whole entry): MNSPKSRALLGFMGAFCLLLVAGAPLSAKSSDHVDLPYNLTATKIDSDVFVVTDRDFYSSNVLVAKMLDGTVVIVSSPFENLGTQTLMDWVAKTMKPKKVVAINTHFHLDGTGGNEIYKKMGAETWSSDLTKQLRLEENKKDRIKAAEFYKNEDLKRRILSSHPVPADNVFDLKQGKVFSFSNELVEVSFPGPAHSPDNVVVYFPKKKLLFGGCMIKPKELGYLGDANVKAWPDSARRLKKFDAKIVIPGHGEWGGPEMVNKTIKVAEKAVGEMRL
The assay is described as follows: Inhibition of Pseudomonas aeruginosa metallo-beta-lactamase IMP1 expressed in Escherichia coli BL21(DE3) assessed as imipenem antimicrobial MIC incubated at 37 degC for 12 hrs by macrodilution (tube) broth method (reference value: […] ug/mL).

Another assay relates to Klebsiella pneumoniae. As to the kind of experiment: Inhibition of Klebsiella pneumoniae metallo-beta-lactamase expressed in Escherichia coli BL21(DE3) assessed as imipenem antimicrobial MIC incubated at 37 degC for 12 hrs by macrodilution (tube) broth method.
The nature of assay [6]: Inhibition of metallo-beta-lactamase NDM1 (unknown origin) expressed in Escherichia coli BL21(DE3) assessed as cefalexin V antimicrobial MIC incubated at 37 degC for 12 hrs by macrodilution (tube) broth method (reference value: 4 ug/mL). The gist of the method:
as §1

Assay [7] addresses Beta-lactamase L1 (Stenotrophomonas maltophilia) (UniProt P52700). The assay is described as follows: Inhibition of Stenotrophomonas maltophilia metallo-beta-lactamase L1 expressed in Escherichia coli BL21(DE3) up to 10 uM using cefazolin V substrate pre-incubated for 30 mins by Lineweaver-Burk plot method.
For assay [8], the target named is Metallo-beta-lactamase type 2 (Bacteroides fragilis) (UniProt P25910). As to the kind of experiment: Inhibition of Bacteroides fragilis metallo-beta-lactamase CcrA expressed in Escherichia coli BL21(DE3) assessed as cefalexin V antimicrobial MIC incubated at 37 degC for 12 hrs by macrodilution (tube) broth method (reference value: 4 ug/mL). The gist of the method:
as §1

The record followed here is ChEMBL document CHEMBL3576784, “Azolylthioacetamide: A Highly Promising Scaffold for the Development of Metallo-β-lactamase Inhibitors” (ACS Med Chem Lett, 2015).

Molecules are shown by their SMILES. Calls of active or inactive are those of the source. The rule behind the calls is not given here.

Chain of Metallo-beta-lactamase type 2 (Bacteroides fragilis) (P25910 whole entry): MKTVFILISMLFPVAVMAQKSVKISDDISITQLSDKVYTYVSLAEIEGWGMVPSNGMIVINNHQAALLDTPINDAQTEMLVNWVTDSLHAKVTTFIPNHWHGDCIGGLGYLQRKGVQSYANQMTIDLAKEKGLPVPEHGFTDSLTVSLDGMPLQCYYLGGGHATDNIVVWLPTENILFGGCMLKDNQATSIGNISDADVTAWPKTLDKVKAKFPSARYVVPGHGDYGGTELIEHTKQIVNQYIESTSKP
Chain of Beta-lactamase (Aeromonas veronii) (O31272 as listed by the source): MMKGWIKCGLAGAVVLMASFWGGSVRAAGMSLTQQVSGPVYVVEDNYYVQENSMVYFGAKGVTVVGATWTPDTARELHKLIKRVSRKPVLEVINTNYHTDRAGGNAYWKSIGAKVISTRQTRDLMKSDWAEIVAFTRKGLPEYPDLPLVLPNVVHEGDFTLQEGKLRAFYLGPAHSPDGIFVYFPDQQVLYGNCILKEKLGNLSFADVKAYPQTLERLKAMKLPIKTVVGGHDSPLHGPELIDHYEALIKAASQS
Chain of Beta-lactamase L1 (Stenotrophomonas maltophilia) (P52700 34-290 limits assumed): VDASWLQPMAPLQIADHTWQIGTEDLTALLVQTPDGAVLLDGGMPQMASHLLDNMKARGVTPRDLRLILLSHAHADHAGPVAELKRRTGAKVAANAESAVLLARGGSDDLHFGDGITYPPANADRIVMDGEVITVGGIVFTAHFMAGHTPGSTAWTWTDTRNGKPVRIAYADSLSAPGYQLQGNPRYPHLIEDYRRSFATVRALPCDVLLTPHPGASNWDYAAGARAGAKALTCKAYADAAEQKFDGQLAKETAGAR

For the molecule `O=C(CSc1nnc(-c2ccccc2C(=O)O)[nH]1)Nc1ccccc1Cl`, the MIC in assay [1] is 64 µg/mL; in assay [2] it was 0.25 µg/mL; in assay [5] it was less than 0.125 µg/mL; in the assay on Klebsiella pneumoniae, 0.5 µg/mL; in assay [6] it was 4 µg/mL; in [8], 2 µg/mL. Also, the inhibition entry in assay [3], in assay [4] and in [7] was “inactive” each time.

With `O=C(CSc1nnc(-c2ccccc2C(=O)O)[nH]1)Nc1ccccc1[N+](=O)[O-]`, the MIC in [1] is greater than 128 µg/mL; in [2], less than 0.125 µg/mL; in [5], less than 0.125 µg/mL; in the assay on Klebsiella pneumoniae it was 0.5 µg/mL; in [6], 4 µg/mL; in [8] it was 0.25 µg/mL. The inhibition result in [3], in [4] and in [7] was “inactive” throughout.

Regarding `O=C(O)CCc1nnc(SCC(=O)Nc2nc3ccccc3s2)[nH]1`, the inhibition entry in assay [3], in assay [4] and in [7] was “inactive” throughout.

For `O=C(CSc1nnc(-c2ccccc2C(=O)O)[nH]1)Nc1ccc([N+](=O)[O-])cc1`, the MIC stood at 16 µg/mL in assay [1]; 0.5 µg/mL in [2]; 0.25 µg/mL in assay [5]; 0.5 µg/mL in the assay on Klebsiella pneumoniae; 4 µg/mL in assay [6]; 2 µg/mL in assay [8]. Also, the inhibition entry in assay [3], in assay [4] and in assay [7] was “inactive” in each case.

For `O=C(CSc1nnc(-c2ccccc2C(=O)O)[nH]1)Nc1cccc([N+](=O)[O-])c1`, the MIC in assay [1] was 8 µg/mL; in assay [2] it was 0.25 µg/mL; in assay [5], less than 0.125 µg/mL; in the assay on Klebsiella pneumoniae, 0.5 µg/mL; in assay [6] it was 4 µg/mL; in assay [8] it was 2 µg/mL. Also, the inhibition entry in [3], in assay [4] and in [7] was “inactive” each time.

As to `O=C(CSc1nnc(-c2ccccc2C(=O)O)[nH]1)Nc1nc2ccccc2[nH]1`, the MIC in [1] worked out at 8 µg/mL; in assay [2], 1 µg/mL; in assay [5] it was 0.25 µg/mL; with Klebsiella pneumoniae, 0.5 µg/mL; in assay [6], 4 µg/mL; in assay [8], 4 µg/mL. In addition, the inhibition entry in assay [3], in [4] and in assay [7] was “inactive” each time.

Consider `O=C(CSc1nnc(-c2ccccc2C(=O)O)[nH]1)Nc1nc2ccccc2s1`, for which the MIC was 8 µg/mL in assay [1]; 1 µg/mL in assay [2]; less than 0.125 µg/mL in [5]; 0.5 µg/mL in the assay on Klebsiella pneumoniae; 4 µg/mL in assay [6]; less than 0.125 µg/mL in [8]. The inhibition entry in assay [3], in assay [4] and in [7] was “inactive” each time.

For the molecule `O=C(O)CCCc1nnc(SCC(=O)Nc2nc3ccccc3[nH]2)[nH]1`, the inhibition entry in assay [3], in assay [4] and in assay [7] was “inactive” throughout.

As to `O=C(CSc1nnc(-c2ccccc2C(=O)O)[nH]1)Nc1cccc(Cl)c1`, the MIC in [1] was 64 µg/mL; in assay [2], less than 0.125 µg/mL; in assay [5], less than 0.125 µg/mL; in the assay on Klebsiella pneumoniae it was 0.5 µg/mL; in assay [6] it was 4 µg/mL; in [8] it was 0.5 µg/mL. The inhibition entry in [3], in assay [4] and in assay [7] was “inactive” each time.

Consider `O=C(O)CCc1nnc(SCC(=O)Nc2nc3ccccc3[nH]2)[nH]1`, for which the inhibition result in assay [3], in assay [4] and in assay [7] was “inactive” in each case.

For the molecule `O=C(O)CCc1nnc(SCC(=O)Nc2ccccc2)[nH]1`, the inhibition result in assay [3], in assay [4] and in assay [7] was “inactive” throughout.

For the molecule `O=C(CSc1nnc(-c2ccccc2C(=O)O)[nH]1)NCc1ccccc1`, the MIC in assay [1] is 16 µg/mL; in assay [2], 1 µg/mL; in assay [5], less than 0.125 µg/mL; in the assay on Klebsiella pneumoniae it was 0.5 µg/mL; in [6], 4 µg/mL; in [8], 4 µg/mL. Besides, the inhibition entry in assay [3], in assay [4] and in assay [7] was “inactive” each time.

In the case of `O=C(O)CCc1nnc(SCC(=O)Nc2ccc(Cl)cc2)[nH]1`, the inhibition entry in assay [3], in assay [4] and in assay [7] was “inactive” in each case.

`O=C(CSc1nnc(-c2ccccc2C(=O)O)[nH]1)Nc1ccccc1`: the MIC in assay [1] turned out to be 8 µg/mL; in assay [2], 1 µg/mL; in assay [5], 0.25 µg/mL; with Klebsiella pneumoniae, 0.5 µg/mL; in [6], 4 µg/mL; in assay [8] it was 4 µg/mL. The inhibition result in assay [3], in assay [4] and in assay [7] was “inactive” each time.

Turning to `O=C(CSc1nnc(-c2ccccc2C(=O)O)[nH]1)Nc1ccc(Cl)cc1`, the MIC is 8 µg/mL in [1]; 0.5 µg/mL in assay [2]; 0.25 µg/mL in assay [5]; 0.5 µg/mL in the assay with Klebsiella pneumoniae; 4 µg/mL in [6]; less than 0.125 µg/mL in [8]. Also, the inhibition result in assay [3], in assay [4] and in [7] was “inactive” in each case.
